# Assay results gathered from unrelated publications.
# Protocols differ between the studies behind these lines.
# Target: Serine/threonine-protein kinase Sgk2 (SGK2, Homo sapiens, UniProt Q9HBY8)
# Sequence (Q9HBY8 1-367, as in one of the studies): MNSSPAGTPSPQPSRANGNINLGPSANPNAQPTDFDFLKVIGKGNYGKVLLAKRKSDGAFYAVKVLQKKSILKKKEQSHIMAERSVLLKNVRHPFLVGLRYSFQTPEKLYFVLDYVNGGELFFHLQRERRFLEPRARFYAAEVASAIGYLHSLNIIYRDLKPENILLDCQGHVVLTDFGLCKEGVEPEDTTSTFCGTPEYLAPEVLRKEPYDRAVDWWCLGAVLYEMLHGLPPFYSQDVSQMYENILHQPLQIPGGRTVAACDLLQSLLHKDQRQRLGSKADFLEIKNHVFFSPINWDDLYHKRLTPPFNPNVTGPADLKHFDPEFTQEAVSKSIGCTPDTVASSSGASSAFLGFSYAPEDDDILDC
SMILES,read-out,technique,tested at,remaining binding [%]
Cc1cc(C)c(-n2ccn3nc(-c4cccnc4)cc23)cc1NC(=O)c1cc(C#N)cc(S(F)(F)(F)(F)F)c1,cell-free assay,competition with immobilised ligand,0.1 µM,100
c1cncc(-c2cccc(Nc3nccc(NC4CCCCC4)n3)c2)c1,binding,competition with immobilised ligand,10 µM,95
Cc1cnn2ncc(-c3ccnc(N(C)C)n3)c2c1,binding,,1 µM,84
O=C(NCc1ncc(C(F)(F)F)cc1Cl)c1ccc2c(c1)C1(CCS(=O)(=O)CC1)[C@H](C1CC1)N2S(=O)(=O)c1ccc(F)cc1,cell-free assay,competition with immobilised ligand,1 µM,83
CN(C)c1ncc(F)c(-c2cnn3ncccc23)n1,binding,,1 µM,72
COc1ccc2c(c1)O[C@H](c1ccc(OC)c(OC)c1)C[C@@H]2NC(=O)C1(c2ccc3c(c2)OC(F)(F)O3)CC1,cell-free assay,competition with immobilised ligand,1 µM,100
Cc1cnc(Nc2ccc(C(=O)N3CCC(N4CCCC4)CC3)cc2)nc1-c1cc2ccccc2s1,binding,competition with immobilised ligand,1 µM,29
C[C@@H](c1ccc(-n2cnc3c(N)ncnc32)cc1)N1CCc2nn(C)c(Cc3ccccc3)c2C1=O,binding,competition with immobilised ligand,0.1 µM,48
C=CC(=O)N1CCC(C(=O)NCC(=O)N2CCN(c3nc(-c4cnc(N)nc4C(F)F)nc(N4CCOCC4)n3)CC2)CC1,binding,competition with immobilised ligand,1 µM,86
CN(C)c1nccc(-c2cnc3ncccn23)n1,binding,,1 µM,81
COc1cnc(Nc2cccc(S(N)(=O)=O)c2)nc1N1CCN(c2ccccc2)CC1,binding,competition with immobilised ligand,1 µM,82
Cn1cc(Cl)c2c(Oc3c(F)cc(Nc4cc(Cl)nc(N)n4)cc3F)ccnc21,cell-free assay,competition with immobilised ligand,0.1 µM,86
C[C@@H]1CCN(c2nccc(-c3cnn4ncccc34)n2)C1,binding,,1 µM,81
CC(=O)N1CCC(c2ccc(C(=O)NC(=N)N)cc2C(F)(F)F)CC1,cell-free assay,competition with immobilised ligand,1 µM,100
CN(CCCC(F)(F)F)c1nccc(-c2cnn3ncccc23)n1,binding,,1 µM,93
O=C(NCCCN1CCOCC1)c1ccc(Nc2ncc(Cl)c(-c3ccc(Cl)s3)n2)cc1,binding,competition with immobilised ligand,1 µM,100
CN(C)c1nccc(-c2cnn3ncccc23)n1,binding,,1 µM,75
O=C(Nc1c[nH]nc1C(=O)NC1CCNCC1)c1cc(F)cc(F)c1,binding,competition with immobilised ligand,1 µM,93
FC(F)(F)Oc1cccc(-c2cnc3ccc(-c4ccncc4)nn23)c1,binding,competition with immobilised ligand,5 µM,77
O=C(c1ccc(Nc2ncc(Cl)c(-c3cc4ccccc4s3)n2)cc1)N1CCC(N2CCCC2)CC1,binding,competition with immobilised ligand,1 µM,48
COCCOc1nc(-c2ccc(Cl)nc2)nc2c1CN(C(=O)c1ncn3ccccc13)CC2,cell-free assay,competition with immobilised ligand,0.1 µM,88
